# Screening results deposited in PubChem by Sanford-Burnham Center for Chemical Genomics.
# Compounds with a hit are over-represented: about 0.79% of the library has one in this group of screens.
# bIAP inhibitor = blocks bovine intestinal alkaline phosphatase activity | purified bovine IAP, CDP-star luminescence, 30 min | inhibition, % at 20 µM | 190,000 tested, under 10 active | AID 1019;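 active means over 50% inhibition of intestinal alkaline phosphatase at 20 µM in the single-dose screen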
#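 System: purified bovine intestinal alkaline phosphatase (IAP) enzyme; Input: IAP diluted 1/65,000,000 in the well; Measured by: CDP-star luminescence signal; Compound dosing: 20 µM single dose; Incubation: 30 min reaction at room temperature.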
# mIAP act = mouse IAP activation; muIAP, CDP-Star luminescence, 30 min; hits give high values; 1 = vehicle-only enzyme signal, 0 = enzyme-free wells; activation factor at 10 µM; 330,000 compounds, 0.24% hits; AID 2805;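 active means activation factor of at least 2 at 20 µM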
#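 System: Mouse IAP enzyme | Also added: CDP-Star substrate | Dosing: Compounds dispensed in DMSO | Schedule: 30 min enzyme-substrate-compound incubation at room temperature | Technique: Chemiluminescence readout | Control set: DMSO-only wells and no-enzyme negative control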
# mIAP block = mouse IAP inhibition | inhibition, % at 10 µM | 330,000 compounds, 0.2% hits | purified mouse IAP, CDP-Star luminescence, 30 min;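 active means inhibition of at least 40% at 10 µM in the primary screen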;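 further: plate controls were DMSO with enzyme for no effect and no enzyme wells for full effect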
# hIAP inh = blocks human intestinal alkaline phosphatase; inhibition, % at 10 µM; 330,000 compounds, 0.12% hits; P09923; AID 2544; purified IAP, CDP-Star luminescence, 30 min;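 active means inhibition reaching a set limit with compound at 10 µM in the primary screen, cut at about 35% in these data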;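 further: plate controls were DMSO wells with enzyme for no effect and no-enzyme buffer wells for full effect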
# Target sequence (P09923 whole entry, looked up): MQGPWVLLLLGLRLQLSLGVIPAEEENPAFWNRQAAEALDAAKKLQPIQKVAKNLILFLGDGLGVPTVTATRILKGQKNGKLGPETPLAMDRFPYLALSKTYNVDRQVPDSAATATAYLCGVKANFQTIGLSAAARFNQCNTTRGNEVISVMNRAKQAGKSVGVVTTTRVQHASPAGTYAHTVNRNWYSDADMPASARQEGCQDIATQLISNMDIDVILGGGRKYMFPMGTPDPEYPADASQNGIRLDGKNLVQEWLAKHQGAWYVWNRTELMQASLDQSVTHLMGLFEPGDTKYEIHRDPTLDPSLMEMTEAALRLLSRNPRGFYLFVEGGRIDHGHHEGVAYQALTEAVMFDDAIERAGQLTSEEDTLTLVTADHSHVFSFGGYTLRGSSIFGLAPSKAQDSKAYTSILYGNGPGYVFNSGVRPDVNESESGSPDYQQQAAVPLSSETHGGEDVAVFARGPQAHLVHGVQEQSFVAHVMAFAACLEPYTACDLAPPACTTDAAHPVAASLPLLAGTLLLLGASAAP
# hIAP activ = increases human intestinal alkaline phosphatase activity; P09923; purified human IAP, CDP-Star luminescence, 30 min; hits give high values; 1 = vehicle-only enzyme, 0 = enzyme-free background; activation factor at 10 µM; 330,000 compounds, 0.16% hits;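 active means activation factor of the enzyme at least 2-fold when tested at 20 µM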
# bIAP act = increases bovine intestinal alkaline phosphatase activity; purified bovine IAP, CDP-star luminescence, 30 min; hits give high values; fold of DMSO-control signal, blank-subtracted; activation factor at 20 µM; 200,000 compounds, 0.17% hits;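 active means activation factor of 2 or more at 20 µM, a signal rise over negative controls twice the positive control's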
# hIAP act confirm = human IAP activation confirmation. shares compounds with hIAP activ. purified IAP, CDP-Star luminescence, 30 min; hits give low values. activation (%Activity, negative = activation), % at 8.3 µM. 880 compounds, 10% hits;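 active means at least twofold enzyme activation in any of six single-dose repeats, which the averaged readout prints as negative percent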
# mIAP inh confirm = mouse IAP inhibition confirmation | shares compounds with mIAP block | purified mouse IAP, CDP-Star luminescence, 30 min | inhibition, % at 10 µM | 11,000 compounds, 4.7% hits;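 active means inhibition of at least 40% at 10 µM in either of the two replicates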;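 further: plate controls were DMSO wells with enzyme for no effect and buffer wells lacking enzyme for full effect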
# Numbers without * were called inactive; . = no result given.
SMILES,bIAP inhibitor,mIAP act,mIAP block,hIAP inh,hIAP activ,bIAP act,hIAP act confirm,mIAP inh confirm
COc1ccccc1NC(=S)NCCSc1ccc(C)cc1,6.4,1.49,-48.9,-16.8,1.17,0.9,.,.
O=C(Nc1nc(-c2ccco2)c(-c2ccco2)s1)c1c(F)cccc1Cl,.,0.301,69.9*,15.6,0.844,.,.,72.4*
CN(CC(=O)NC(c1ccccc1)c1ccccc1)Cc1nc2ccccc2c(=O)[nH]1,-149.3,2.09*,-108.6,-122.4,2.22*,2.5*,-6.5,-170.6
Cc1onc(-c2ccccc2)c1CNC(=O)Nc1cccc(Cl)c1,.,4.02*,-302.3,-25.9,1.26,.,.,-132.6
COc1cc(/C=C(\C#N)C(=O)c2ccc(O)c(O)c2)cc(I)c1O,.,0.173,82.7*,51.1*,0.489,.,40.4,83.4*
COc1ccc(CCN(C)C2CCCN(S(=O)(=O)c3ccc(C)cc3)C2)cc1OC (stereo unspecified),.,0.983,1.7,6.9,0.931,.,.,.
CCn1cc(CN2CCC(C(=O)Nc3cccc(-c4cccc(F)c4)c3)CC2)cn1,.,2.04*,-103.8,-2.7,1.03,.,.,-166.1
CCOC(=O)c1c(C)[nH]c(C(=O)N/N=C\c2ccccc2O)c1C,-18.5,.,.,.,.,1.2,.,.
CC[C@@]1(C(=O)OC)N[C@H](CN(C)S(=O)(=O)c2ccc(C(C)(C)C)cc2)[C@@H]2C(=O)N(C)C(=O)[C@@H]21,.,0.967,3.3,-9.8,1.1,.,.,.
Nc1ccc(S(=O)(=O)N2CCOCCOCCOCCOCCOCC2)cc1,.,1.02,-2.1,-25.7,1.26,.,.,.
Cc1nnc(NC(=O)CSc2nnc(C)c(=O)n2N)s1,.,0.99,1.0,-15.8,1.16,.,.,.
O=C1/C(=C/c2ccco2)SC(=S)N1C1CCS(=O)(=O)C1 (stereo unspecified),-21.9,0.328,67.2*,-31.1,1.31,1.2,.,70.8*
COc1cc(NC(=O)NCC2CCN(Cc3ccccc3Cl)CC2)cc(OC)c1OC,.,4.01*,-301.1,-158.1,2.58*,.,-142.3*,-147.5
Nc1c(/C=C2/C=CC(=O)C(O)=C2)c(=O)nc2sc(CC(=O)N3CCCC3)nn12,.,0.417,58.3*,47.7*,0.523,.,17.1,78.3*
COc1cc(/C=C2\SC(=S)N(CC(=O)Nc3ccc(O)cc3)C2=O)cc(OC)c1OC,-2.9,.,.,.,.,1,.,.
O=C1/C(=C/c2ccco2)SC(=S)N1CCC(=O)N1CCCCC1CCO (stereo unspecified),.,0.526,47.4*,22.1,0.779,.,.,57.4*
O=C(Nc1ccc([N+](=O)[O-])cc1Cl)c1cc(Cl)ccc1O,.,0.975,2.5,0.3,0.997,.,.,.
O=C1NC(=O)/C(=C\c2ccc(O)cc2O)S1,48.3,0.292,70.8*,84.5*,0.155,0.5,2.9,85.3*
O=C(CS(=O)c1ccc(Br)cc1)N1CCOCC1 (stereo unspecified),.,0.988,1.2,-5.1,1.05,.,.,.
C=CCn1c(SCC(=O)c2ccc(O)c(O)c2)nnc1-c1cccc(OC)c1,.,0.592,40.8*,9.0,0.91,.,.,45.5*
C#CCOCCOCCOCCNc1nc(N2CCN(C(=O)CCCCCCCCCCNC(=O)[C@@H](CCSC)n3cc(CCO)nn3)CC2)nc(N2CCN(C(=O)CCCCCCCCCCNC(=O)[C@@H]([C@H](C)O)n3cc(C)nn3)CC2)n1,.,1.55,-55.3,-21.7,1.22,.,.,.
C[C@H](CO)N1C[C@H](C)[C@@H](CN(C)S(=O)(=O)c2ccccc2)Oc2ccc(NC(=O)C3CC3)cc2C1=O,.,1.03,-2.9,-32.3,1.32,.,.,.
O=C(CSc1ncn[nH]1)CSc1ncn[nH]1,-32.9,0.541,45.9*,-35.1,1.35,1.3,.,48.3*
COc1ccc(CNC(=O)c2cc(-c3ccccc3O)n[nH]2)cc1,-4.6,1.54,-54.1,6.1,0.939,1,.,.
Oc1ccc(/C=N/N=C/c2ccc(O)c(O)c2)cc1O,.,0.403,59.7*,-0.3,1,.,.,63.6*
CC(=O)Nc1sc(C)c(C)c1C(=O)OCC(=O)Nc1ccc(S(N)(=O)=O)cc1,.,0.942,5.8,2.5,0.975,.,.,.
CCN1/C(=C/C=C/c2sc3ccccc3[n+]2CC)Sc2ccccc21,.,0.517,48.3*,37.4*,0.626,.,6.6,50.9*
Cc1sc2nc(SCC(=O)Nc3cccc(S(N)(=O)=O)c3)[nH]c(=O)c2c1C,.,0.491,50.9*,2.7,0.973,.,.,61.6*
